# Experimental data as given in ChEMBL document CHEMBL4431389, “Optimisation of a novel series of potent and orally bioavailable azanaphthyridine SYK inhibitors” (Bioorg Med Chem Lett, 2016).
# How the values were obtained:
# [1] = molecular target: T1, Tyrosine-protein kinase SYK (Homo sapiens, UniProt P43405); assay: Inhibition of N-terminal 6His-tagged full length human recombinant SYK expressed in baculovirus using Biotin-AAAEEIYGEI as substrate after 60 mins by TR-FRET assay
# [2] = molecular target: T1, Tyrosine-protein kinase SYK; assay: Inhibition of SYK in human B cells assessed as suppression of anti-IgM-induced CD69 surface expression preincubated for 30 mins followed by anti-IgM addition measured after 3.5 hrs by flow cytometric analysis; assay type: cell-based
# albumin = albumin (Homo sapiens, UniProt P02768); assay: Binding affinity to human serum albumin by HPLC analysis; assay type: ADME; conditions: read-out: PB (converted)
# [3] = molecular target: Voltage-gated inwardly rectifying potassium channel KCNH2 (Homo sapiens, UniProt Q12809); assay: Inhibition of human ERG expressed in CHOK1 cell membranes after 2 hrs by cy3b-dofetilide-based fluorescence polarization assay
# [4] = Lipophilicity, log D of the compound by chromatographic method; assay type: physicochemical
# Aurora kinase B = Aurora kinase B (Homo sapiens, UniProt Q96GD4); assay: Inhibition of N-terminal-6His-tagged full length human Aurora B expressed in baculovirus using 5FAM-PKA-tide as substrate after 120 mins by fluorescence polarization assay
# [5] = Cmax in rat at 3 mg/kg, po; assay type: ADME, organism-based; set-up: dose 3 mg/kg, route oral; conditions: in vivo
# [6] = AUC in rat at 3 mg/kg, po; assay type: ADME, organism-based; conditions: in vivo
# [7] = Dissociation constant, pKa of the compound; assay type: physicochemical
# [8] = molecular target: Vascular endothelial growth factor receptor 2 (Homo sapiens, UniProt P35968); assay: Inhibition of KDR (unknown origin)
# [9] = molecular target: Tyrosine-protein kinase JAK1 (Homo sapiens, UniProt P23458); assay: Inhibition of JAK1 (unknown origin)
# [10] = molecular target: Leucine-rich repeat serine/threonine-protein kinase 2 (Homo sapiens, UniProt Q5S007); assay: Inhibition of LRRK2 (unknown origin)
# Rattus norvegicus [11] = assay: (§1) In vivo inhibition of SYK-stimulated Fc-gamma receptor mediated immune complex activation in po dosed CD rat assessed as reduction in cutaneous reverse passive Arthus reaction preincubated for 1 hr followed by ovalbumin challenge with Evans blue dye measured after 4 hrs by spectrophotometric analysis; assay type: functional, organism-based
# Procedure, shortened: (§2)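 Male CD rats (175–200 g, 8 per group, observer blind) got an oral suspension in 1% methylcellulose 1 h before challenge, with blood sampled for exposure. Challenge was iv 1% ovalbumin in saline (10 mg/kg) with 1% Evans blue. Ten min later, under isoflurane, rabbit anti-OVA IgG went intradermally at three left sites, control rabbit IgG on the right. At 4 h, 12 mm skin punches went into formamide, 16 h at 80 °C.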
# Rattus norvegicus [12] = assay: as §1, with “in” for “in po dosed”, “reaction at 10 mg/kg, po” for “reaction”; assay type: functional; procedure, shortened: as §2
# Rattus norvegicus [13] = assay: as §1, with “in” for “in po dosed”, “reaction at 30 mg/kg, po” for “reaction”; assay type: functional; procedure, shortened: as §2
# [14] = Genotoxicity in Salmonella typhimurium TA1537 at 5000 ug/plate in presence of metabolic activation by Ames test; assay type: toxicity; conditions: salmonella enterica subsp. enterica serovar typhimurium
# [15] = Half life in rat at 3 mg/kg, po or 1 mg/kg, iv; assay type: ADME, organism-based; conditions: in vivo
# Procedure, shortened: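 Screening PK in rats: oral dosing at 3 mg/kg (n = 3) and intravenous dosing at 1 mg/kg (n = 1). Blood clearance, volume of distribution at steady state, half-life and oral bioavailability were derived from these profiles.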
# [16] = molecular target: Tyrosine-protein kinase BTK (Homo sapiens, UniProt Q06187); assay: Inhibition of BTK (unknown origin)
# [17] = Genotoxicity in Salmonella typhimurium TA1537 at 5000 ug/plate in absence of metabolic activation by Ames test; assay type: toxicity; conditions: salmonella enterica subsp. enterica serovar typhimurium
# Aurora kinase B, sequence (Q96GD4 whole entry): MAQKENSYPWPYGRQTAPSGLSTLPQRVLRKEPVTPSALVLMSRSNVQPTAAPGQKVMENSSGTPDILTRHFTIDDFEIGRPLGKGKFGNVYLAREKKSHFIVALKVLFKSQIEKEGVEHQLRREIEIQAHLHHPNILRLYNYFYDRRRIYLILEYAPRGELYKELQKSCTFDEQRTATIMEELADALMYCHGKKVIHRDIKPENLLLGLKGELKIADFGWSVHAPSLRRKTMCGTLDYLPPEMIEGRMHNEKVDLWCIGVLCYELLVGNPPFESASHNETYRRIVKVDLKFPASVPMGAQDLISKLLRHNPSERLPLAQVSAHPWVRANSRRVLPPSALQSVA
# Voltage-gated inwardly rectifying potassium channel KCNH2, sequence (Q12809 whole entry): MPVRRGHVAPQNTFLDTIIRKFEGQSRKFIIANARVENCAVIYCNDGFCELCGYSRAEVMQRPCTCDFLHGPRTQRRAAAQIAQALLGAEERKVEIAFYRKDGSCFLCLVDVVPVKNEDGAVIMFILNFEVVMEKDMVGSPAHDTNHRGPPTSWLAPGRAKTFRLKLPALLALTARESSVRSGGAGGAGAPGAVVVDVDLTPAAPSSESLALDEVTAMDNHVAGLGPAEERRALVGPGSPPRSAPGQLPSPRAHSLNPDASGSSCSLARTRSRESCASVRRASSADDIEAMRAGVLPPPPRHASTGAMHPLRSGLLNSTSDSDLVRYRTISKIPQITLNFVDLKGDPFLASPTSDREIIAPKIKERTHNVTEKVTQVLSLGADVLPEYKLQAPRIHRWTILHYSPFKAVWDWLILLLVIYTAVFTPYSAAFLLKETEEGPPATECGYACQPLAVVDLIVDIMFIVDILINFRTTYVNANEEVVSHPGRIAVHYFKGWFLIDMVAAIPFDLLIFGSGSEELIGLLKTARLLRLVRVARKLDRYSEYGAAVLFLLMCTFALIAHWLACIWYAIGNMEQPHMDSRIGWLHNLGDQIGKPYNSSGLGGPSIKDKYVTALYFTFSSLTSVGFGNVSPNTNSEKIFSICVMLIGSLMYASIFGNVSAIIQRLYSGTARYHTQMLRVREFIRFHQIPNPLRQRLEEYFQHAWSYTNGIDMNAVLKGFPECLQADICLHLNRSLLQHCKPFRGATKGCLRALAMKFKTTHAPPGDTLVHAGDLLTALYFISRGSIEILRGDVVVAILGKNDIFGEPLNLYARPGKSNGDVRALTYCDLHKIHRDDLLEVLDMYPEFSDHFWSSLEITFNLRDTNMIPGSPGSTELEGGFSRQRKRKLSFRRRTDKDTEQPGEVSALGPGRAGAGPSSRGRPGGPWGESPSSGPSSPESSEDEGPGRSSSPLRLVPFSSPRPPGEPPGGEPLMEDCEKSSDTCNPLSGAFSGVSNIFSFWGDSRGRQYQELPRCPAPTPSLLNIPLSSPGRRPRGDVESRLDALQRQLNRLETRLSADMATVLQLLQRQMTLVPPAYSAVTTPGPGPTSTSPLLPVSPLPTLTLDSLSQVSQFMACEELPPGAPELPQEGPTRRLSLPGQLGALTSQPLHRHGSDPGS
# albumin, sequence (P02768 whole entry): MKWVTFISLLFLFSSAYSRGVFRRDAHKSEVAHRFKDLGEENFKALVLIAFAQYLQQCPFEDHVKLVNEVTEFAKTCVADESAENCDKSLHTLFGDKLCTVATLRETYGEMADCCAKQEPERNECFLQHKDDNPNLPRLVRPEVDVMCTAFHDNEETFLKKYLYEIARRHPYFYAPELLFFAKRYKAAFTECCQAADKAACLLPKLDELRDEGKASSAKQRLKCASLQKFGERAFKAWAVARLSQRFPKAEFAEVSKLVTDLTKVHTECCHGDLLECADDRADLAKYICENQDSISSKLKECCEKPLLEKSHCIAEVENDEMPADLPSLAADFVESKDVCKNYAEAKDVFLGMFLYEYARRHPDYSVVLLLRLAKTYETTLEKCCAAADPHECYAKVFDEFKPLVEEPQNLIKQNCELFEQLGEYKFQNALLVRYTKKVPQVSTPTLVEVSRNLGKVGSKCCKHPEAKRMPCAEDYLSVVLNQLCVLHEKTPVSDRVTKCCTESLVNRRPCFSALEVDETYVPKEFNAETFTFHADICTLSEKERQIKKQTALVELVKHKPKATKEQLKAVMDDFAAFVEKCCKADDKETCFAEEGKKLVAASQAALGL
# Tyrosine-protein kinase JAK1, sequence (P23458 whole entry): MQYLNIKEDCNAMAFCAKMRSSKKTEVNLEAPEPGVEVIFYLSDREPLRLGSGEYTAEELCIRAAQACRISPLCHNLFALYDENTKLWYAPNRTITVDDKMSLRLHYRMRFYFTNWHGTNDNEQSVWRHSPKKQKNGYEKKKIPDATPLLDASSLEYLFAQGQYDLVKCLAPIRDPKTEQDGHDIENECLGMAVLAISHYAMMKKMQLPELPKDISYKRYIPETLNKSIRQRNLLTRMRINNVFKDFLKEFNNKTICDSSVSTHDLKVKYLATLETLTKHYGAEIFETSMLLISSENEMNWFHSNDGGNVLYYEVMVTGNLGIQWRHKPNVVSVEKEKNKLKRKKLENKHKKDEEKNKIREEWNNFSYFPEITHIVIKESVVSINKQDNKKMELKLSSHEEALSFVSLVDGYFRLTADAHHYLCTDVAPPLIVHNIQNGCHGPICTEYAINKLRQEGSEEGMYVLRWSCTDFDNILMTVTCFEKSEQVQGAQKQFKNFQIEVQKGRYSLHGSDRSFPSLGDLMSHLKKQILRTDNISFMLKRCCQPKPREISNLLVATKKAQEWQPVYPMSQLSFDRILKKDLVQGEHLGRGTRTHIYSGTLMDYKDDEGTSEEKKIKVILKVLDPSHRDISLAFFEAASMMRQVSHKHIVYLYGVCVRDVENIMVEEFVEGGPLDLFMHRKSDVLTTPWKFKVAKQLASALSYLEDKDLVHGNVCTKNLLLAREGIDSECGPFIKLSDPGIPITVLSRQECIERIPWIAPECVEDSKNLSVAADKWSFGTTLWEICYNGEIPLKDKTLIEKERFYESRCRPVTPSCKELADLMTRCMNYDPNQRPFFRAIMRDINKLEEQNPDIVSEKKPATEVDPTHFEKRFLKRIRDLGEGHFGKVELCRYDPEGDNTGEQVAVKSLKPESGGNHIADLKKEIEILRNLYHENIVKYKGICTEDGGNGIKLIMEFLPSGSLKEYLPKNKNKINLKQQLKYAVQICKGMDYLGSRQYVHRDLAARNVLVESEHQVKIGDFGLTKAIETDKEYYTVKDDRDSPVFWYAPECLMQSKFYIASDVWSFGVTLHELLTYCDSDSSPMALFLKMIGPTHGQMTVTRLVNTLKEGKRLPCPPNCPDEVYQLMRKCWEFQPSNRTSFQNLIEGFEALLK
# Tyrosine-protein kinase BTK, sequence (Q06187 whole entry): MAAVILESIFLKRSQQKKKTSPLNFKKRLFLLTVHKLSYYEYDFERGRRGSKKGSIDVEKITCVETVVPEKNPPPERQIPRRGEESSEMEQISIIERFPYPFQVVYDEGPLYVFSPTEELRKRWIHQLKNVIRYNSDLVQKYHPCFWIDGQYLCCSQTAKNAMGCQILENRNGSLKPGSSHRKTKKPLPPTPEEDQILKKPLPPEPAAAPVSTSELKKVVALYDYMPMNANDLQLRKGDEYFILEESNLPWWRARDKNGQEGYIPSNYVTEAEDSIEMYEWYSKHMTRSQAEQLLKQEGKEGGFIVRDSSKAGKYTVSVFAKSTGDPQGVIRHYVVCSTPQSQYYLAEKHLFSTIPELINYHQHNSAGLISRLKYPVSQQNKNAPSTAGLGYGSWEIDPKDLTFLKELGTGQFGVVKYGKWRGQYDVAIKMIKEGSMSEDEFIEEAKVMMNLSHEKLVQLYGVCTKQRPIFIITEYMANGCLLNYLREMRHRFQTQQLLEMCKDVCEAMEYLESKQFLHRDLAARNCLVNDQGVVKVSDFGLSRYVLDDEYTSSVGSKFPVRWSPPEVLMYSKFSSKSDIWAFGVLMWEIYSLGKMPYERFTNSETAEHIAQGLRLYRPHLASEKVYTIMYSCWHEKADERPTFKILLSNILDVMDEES
Structure (SMILES),IC50 [1] [nM],IC50 [2] [nM],fraction unbound (albumin),IC50 [3] [µM],further results
CN1CCNC[C@H]1CNc1nc(-c2cnn(C)c2)cc2nccnc12,100,200,,> 50.1,
CN(C)c1ccc(-c2cc3nccnc3c(NCCCCO)n2)cn1,200,> 10000,0.08,31.6,
Cc1ccc(-c2cc3nccnc3c(NC[C@H]3CCCNC3)n2)o1,,794,,20,
CN(C)c1ccc(-c2cc3nccnc3c(CCC3CCCNC3)n2)cn1 (racemic),251,1000,0.09,,chromatographic logD [4]: 2.4
c1cnc2c(NC[C@H]3CCCNC3)nc(N3CCNCC3)cc2n1,> 25100,,0.3,> 50.1,
Cc1ccc(-c2cc3ncncc3c(NC[C@H]3CCCNC3)n2)cc1,200,3980,0.09,10,
Cc1ccc(-c2cc3nc[nH]c(=O)c3c(NC[C@H]3CCCNC3)n2)cc1,158,3980,0.09,7.94,
CN(C)c1ccc(-c2cc3nccnc3c(NC[C@H]3CNCCO3)n2)cn1,200,1580,0.11,> 50.1,
c1cnc2c(NC[C@H]3CCCNC3)nc(-c3cc[nH]n3)cc2n1,,,0.21,> 50.1,
CN1CCNC[C@H]1COc1nc(-c2cnn(C)c2)cc2nccnc12,,100,,> 50.1,
O=C1CN(c2cc3nccnc3c(NC[C@H]3CCCNC3)n2)CCN1,6310,,0.41,,IC50 (Aurora kinase B): 7940 nM; chromatographic logD [4]: 0.6
Cc1ccc(-c2cc3ncn(C)c(=O)c3c(NC[C@H]3CCCNC3)n2)cc1,79.4,1260,0.1,25.1,
Cn1cc(-c2cc3nccnc3c(OC[C@H]3CCCNC3)n2)cn1,39.8,200,0.22,> 50.1,
Cn1cc(-c2cc3nccnc3c(OCC3CNCC(F)(F)C3)n2)cn1 (racemic),158,631,,> 50.1,IC50 (Aurora kinase B): 63.1 nM; Cmax [5]: 148 ng/mL; AUC [6]: 296 ng·h/mL; pKa [7]: 7
CN(C)c1ccc(-c2cc3nccnc3c(NCC3CNCC(F)(F)C3)n2)cn1 (racemic),100,1580,0.07,> 50.1,IC50 (Aurora kinase B): 501 nM; chromatographic logD [4]: 4.2
Cn1cc(-c2cc3nccnc3c(OCC3CNCCC3(F)F)n2)cn1 (racemic),,,,,Cmax [5]: 28 ng/mL; AUC [6]: 99 ng·h/mL; pKa [7]: 7.7
c1cnc2c(NC[C@H]3CCCNC3)nc(-c3cn[nH]c3)cc2n1,50.1,316,0.24,> 50.1,
CN(C)c1ccc(-c2cc3nccnc3c(NCC(F)(F)F)n2)cn1,126,> 10000,0.04,> 50.1,IC50 (Aurora kinase B): 50.1 nM; chromatographic logD [4]: 5.7
CN(C)c1ccc(-c2cc3nccnc3c(NC[C@@H]3CNCCN3C)n2)cn1,50.1,,0.09,> 50.1,
Cc1ccc(-c2cc3nccnc3c(NCCCCN)n2)cc1,,,,15.8,IC50 [8]: 1580 nM; IC50 [9]: 2000 nM
CN(C)c1ccc(-c2cc3nccnc3c(NCCC(N)=O)n2)cn1,158,3980,0.04,> 50.1,
CN(C)c1ccc(-c2cc3nccnc3c(NC[C@H]3CNCCN3C)n2)cn1,79.4,251,0.07,15.8,
Cn1cc(-c2cc3nccnc3c(NC[C@@H]3CNCCO3)n2)cn1,63.1,158,,> 50.1,IC50 [10]: 251 nM; IC50 [9]: 501 nM; inhibition (Rattus norvegicus [11]): Dose-dependent effect; inhibition in vivo at 10 mg/kg (Rattus norvegicus [12]): 45%; inhibition in vivo at 30 mg/kg (Rattus norvegicus [13]): 85%; Activity [14]: Non-Toxic; half-life [15]: 102 min; IC50 [16]: 251 nM; Activity [17]: Non-Toxic
CN(C)c1ccc(-c2cc3nccnc3c(NCCCCN)n2)cn1,,,0.11,39.8,
Cn1cc(-c2cc3nccnc3c(NCC3CNCC(F)(F)C3)n2)cn1 (racemic),316,2000,,> 50.1,IC50 (Aurora kinase B): 501 nM; Cmax [5]: 96 ng/mL; AUC [6]: 216 ng·h/mL; pKa [7]: 6.9
CN(C)c1ccc(-c2cc3nccnc3c(NC[C@H]3CNCCC3(F)F)n2)cn1,31.6,1580,0.05,20,

# Continued, in another order:
IC50 [1] [nM],IC50 [2] [nM],fraction unbound (albumin),Structure (SMILES),IC50 [3] [µM],further results
15.8,316,0.08,CN(C)c1ccc(-c2cc3nccnc3c(NC[C@H]3CCCNC3)n2)cn1,,
2.51,158,0.05,CN(C)c1ccc(-c2cc3nccnc3c(NC[C@@H]3CNCCC3(F)F)n2)cn1,,
3.98,79.4,,Cn1cc(-c2cc3nccnc3c(NC[C@@H]3CNCCC3(F)F)n2)cn1,25.1,
25.1,794,0.09,Cc1ccc(-c2cc3nccnc3c(NC[C@H]3CCCNC3)n2)cc1,,
6.31,501,0.05,CN(C)c1ccc(-c2cc(NC[C@H]3CCCNC3)c3cccnc3c2)cn1,,
25.1,501,0.09,CN(C)c1ccc(-c2cc3nccnc3c(OC[C@@H]3CCCNC3)n2)cn1,12.6,
20,794,0.05,Cc1ccc(-c2cc3ncccc3c(NC[C@H]3CCCNC3)n2)cc1,,
31.6,126,0.25,Cn1cc(-c2cc3nccnc3c(NC[C@H]3CCCNC3)n2)cn1,> 50.1,
7.94,794,0.06,CN(C)c1ccc(-c2cc3ncccc3c(NC[C@H]3CCCNC3)n2)cn1,> 50.1,
3.98,126,0.1,CN(C)c1ccc(-c2cc3nccnc3c(OC[C@H]3CCCNC3)n2)cn1,10,
25.1,316,0.12,CN(C)c1ccc(-c2cc3nccnc3c(NC[C@@H]3CNCCO3)n2)cn1,> 50.1,
20,1000,0.08,Cc1ccc(-c2cc3nccnc3c(NC[C@H]3CCCNC3)n2)s1,5.01,
